Data set [1] can be described thus: Steady-state plasma pharmacokinetics of LCZ696 analytes. The class given is in vivo, human. Particulars: for T1/2, mean (SD): LCZ696 200 mg bid (Day 21), patients with stable HF; for Exposure in patients with HF higher than in healthy subjects: LCZ696 200 mg bid, healthy-subject exposure from ref 20; for Dose proportionality of Cmax and AUC0-12 h: between LCZ696 100- and 200-mg doses; for Tmax / AUC(0-t) / Cmax: human, plasma.

The next data set concerns plasma ANP. The data set can be described thus: Plasma ANP. The format is in vivo, human. The note with it: for Plasma ANP, ratio-to-baseline (95% CI): geometric mean ratio; for Plasma ANP, predose: geometric mean.
Data set [2] in a line: Safety and tolerability: adverse events. The format is in vivo, human. In outline: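 Open-label study in HFrEF patients: 24-h run-in with ACEI/ARB stopped and other HF drugs kept, then oral test compound 100 mg bid for 7 days and 200 mg bid for 14 days. Patients domiciled on a standardized diet of 3 g sodium and 5 g potassium daily. Monitoring by ECG, vital signs, and electrolyte, renal and hepatic panels. Safety set comprised all patients dosed at least once.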

The subject of another data set is plasma NT-proBNP. The data set can be described thus: Plasma NT-proBNP. The format is in vivo, human. An outline of the steps:
(§1)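 Chronic HF patients (NYHA II–IV, LVEF ≤40%), domiciled on a fixed 3 g sodium/5 g potassium diet. ACEI/ARB stopped over a 24-h run-in. Oral test compound given 100 mg bid for 7 days, then 200 mg bid for 14 days. Plasma drawn at baseline, predose, and 4, 12, 16, 24 h post-dose on Days 7 and 21. Geometric means; ratio-to-baseline with 95% CI by paired t-test on log data.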

The subject of a further data set is plasma cGMP. The data set can be described thus: Plasma cGMP. Particulars: for Plasma cGMP, ratio-to-baseline (95% CI): geometric mean ratio; for Plasma cGMP, predose: geometric mean. The format is in vivo, human.
The subject of the next data set is urine cGMP. Nature of the data set: Urine cGMP. The class given is in vivo, human. Particulars: for Urine cGMP, ratio-to-baseline (95% CI): geometric mean ratio; for Urine cGMP: geometric mean.
Another data set deals with urine ANP. Nature of the data set: Urine ANP. The note with it: for Urine ANP, ratio-to-baseline (95% CI): geometric mean ratio; for Urine ANP: geometric mean. The class given is in vivo, human.
For another data set, the system named is plasma aldosterone. Nature of the data set: Plasma aldosterone. The class given is in vivo, human. In outline:
as §1

For another data set, the system named is urinary NT-proBNP. The data set can be described thus: Urinary NT-proBNP. The class given is in vivo, human. In outline: (§2)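 Same patients, diet and oral dosing schedule. Urine collected over 24 h as two 12-h fractions (8:00–20:00, 20:00–8:00) at baseline, Day 7 and Day 21. Volume recorded; sodium, potassium and creatinine measured by standard laboratory methods, NT-proBNP by Elecsys immunoassay. Geometric means calculated; ratio-to-baseline by paired t-test on log-transformed data.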

For data set [3], the system named is plasma renin concentration (PRC). Nature of the data set: Plasma renin concentration. The class given is in vivo, human. The note with it: for PRC, ratio-to-baseline (95% CI): geometric mean ratio; for PRC, predose: geometric mean. An outline of the steps: as §1
The nature of data set [4]: Urinary sodium, potassium and creatinine excretion. Particulars: either treatment period (100 and 200 mg bid). The class given is in vivo, human. In outline: as §2
The conditions of data set [5]: patients with HFrEF, PARADIGM-HF; cited from earlier work.
Data set [6] concerns plasma endothelin-1 (ET-1). The data set can be described thus: Plasma endothelin-1. The class given is in vivo, human. In outline:
as §1

Data set [7] has as its system plasma renin activity (PRA). The data set can be described thus: Plasma renin activity. The format is in vivo, human. The note with it: for PRA, ratio-to-baseline (95% CI): geometric mean ratio; for PRA, predose: geometric mean. An outline of the steps: as §1
[8] abbreviates: Day 7 (LCZ696 100 mg bid), N=30.
Setting [9] is: Day 21 (LCZ696 200 mg bid), N=27.
The mark [10] stands for this setting: Day 21, predose, LCZ696 200 mg bid for 14 days.

Bounds are passed on as bounds.

What is called Tmax is the time at which the peak concentration occurs. Broadly, the AUC(0-t) is exposure summed from dosing to a finite time, without extrapolation to infinity. A high value points to more exposure. One may read the Cmax as the highest concentration seen after dosing. As to `C[C@H](C[C@@H](Cc1ccc(-c2ccccc2)cc1)NC(=O)CCC(=O)O)C(=O)O` [LBQ657], the “T1/2, mean (SD)” value in data set [1] (oral) is 18.4 (6.8) h. Besides, in [1], the “Exposure in patients with HF higher than in healthy subjects” value (“Exposure in patients with HF higher than” below) is roughly 110%; the “Dose proportionality of Cmax and AUC0-12 h” value (“Dose proportionality” below) was “approximately dose‐proportional”. In [1] (oral, 200 mg), the time to peak (Tmax) is no more than 2.5 h. For the same compound, in data set [1] (po, 100 mg), the exposure AUC(0-t) worked out at 82600 ng·h/mL, the highest concentration (Cmax) turned out to be 9100 ng/mL and the Tmax was determined as 2.5 h. In data set [1] (po, 200 mg), the exposure AUC(0-t) was 147000 ng·h/mL, the peak level (Cmax) was 16300 ng/mL and the time to peak (Tmax) was 2 h.
As for `CCOC(=O)[C@H](C)C[C@@H](Cc1ccc(-c2ccccc2)cc1)NC(=O)CCC(=O)O` [Sacubitril, sacubitril], the “T1/2, mean (SD)” value in data set [1] (oral) is given as 3.9 (3.6) h. In addition, in data set [1], the “Exposure in patients with HF higher than” value is reported as “approximately 55%”; the “Dose proportionality” value is recorded as “approximately dose‐proportional”. In addition, the Tmax in [1] (oral, 200 mg) is no more than 0.5 h. For the same compound, in data set [1] (po, 100 mg), the AUC(0-t) came to 1540 ng·h/mL, the highest level (Cmax) was 1230 ng/mL and the time of peak concentration (Tmax) worked out at 0.5 h. In addition, in data set [1] (po, 200 mg), the AUC(0-t) came out at 3150 ng·h/mL, the highest level (Cmax) was 2410 ng/mL and the Tmax was 0.5 h.
Take `CCCCC(=O)N(Cc1ccc(-c2ccccc2-c2nnn[nH]2)cc1)[C@H](C(=O)O)C(C)C` [Valsartan, valsartan, reference compound]: the “T1/2, mean (SD)” value in data set [1] (oral) was 13.7 (5.0) h. In data set [1], the “Exposure in patients with HF higher than” value is given as roughly 132%; the “Dose proportionality” value is reported as “less than dose‐proportional”. For the same compound, the time to peak (Tmax) in data set [1] (oral, 200 mg) is no more than 2 h. In data set [1] (po, 100 mg), the AUC(0-t) was found to be 25900 ng·h/mL, the Cmax amounted to 3810 ng/mL and the time to peak (Tmax) came out at 2 h. Moreover, in data set [1] (po, 200 mg), the AUC(0-t) is 38800 ng·h/mL, the concentration peaked (Cmax) at 6040 ng/mL and the Tmax amounted to 2 h.
As to Sacubitril/valsartan [LCZ696], the “Plasma ANP, ratio-to-baseline (95% CI)” value with plasma ANP (Day 7 (LCZ696 100 mg bid)) is reported as 0.92 (0.80–1.05) P = 0.223; with plasma ANP (Day 21 (LCZ696 200 mg bid)), 1.00 (0.80–1.26) P = 0.986. Moreover, the “Plasma ANP, predose” value with plasma ANP (setting [8]) was found to be 105.20 pg/mL; with plasma ANP (setting [9]) it was 110.83 pg/mL. In addition, in the data set on plasma ANP (either treatment period (100 and 200 mg bid)), the “Plasma ANP versus baseline” value is reported as “not significantly different from baseline”. The “Dose relation of the frequency of AEs” value in data set [2] (100 vs 200 mg bid) was “not dose related”. The “Deaths or serious AEs during the study” value in data set [2] (LCZ696 100 mg bid 7 days then 200 mg bid 14 days, 30 patients) is on record as “No deaths or serious AEs occurred”. Besides, the “Subjects with AE” value in [2] (LCZ696 100 mg bid (N=30), 7-day titration period) is 16 (53.3%) n (%); in data set [2] (LCZ696 200 mg bid (N=30), 14-day treatment period), 15 (50.0%) n (%); in data set [2] (Total (N=30)) it was 21 (70.0%) n (%). In addition, the Overall tolerability result in data set [2] (LCZ696 100 mg bid for 7 days and 200 mg bid for 14 days) was “well tolerated”. Also, in [2] (of 30 patients), the “Patients who completed the study treatment as per protocol” value is recorded as 27 (90%) n (%). For the same compound, the “Hypotension reported as an AE” value in data set [2] (whole study) is on record as “not reported”. Moreover, the “Plasma NT-proBNP, ratio-to-baseline [95% CI]” value was 0.53 [0.45–0.62] in the data set on plasma NT-proBNP (Day 7 (LCZ696 100 mg bid)) and 0.56 [0.45–0.70] in the data set with plasma NT-proBNP (Day 21 (LCZ696 200 mg bid)). The “Plasma cGMP, ratio-to-baseline (95% CI)” value with plasma cGMP (Day 7 (LCZ696 100 mg bid)) is reported as 1.24 (1.06–1.45) P = 0.008; with plasma cGMP (Day 21 (LCZ696 200 mg bid)), 1.38 (1.16–1.65) P < 0.001. Also, the “Plasma cGMP, predose” value with plasma cGMP (Day 7 (LCZ696 100 mg bid), N=30, patients with HFrEF) was 13.83 nmol/L; in the data set on plasma cGMP (setting [9]), 15.07 nmol/L. For the same compound, the “Urine cGMP, ratio-to-baseline (95% CI)” value is on record as 1.17 (0.97–1.40) P = 0.090 in the data set with urine cGMP (Day 7 (LCZ696 100 mg bid)) and 1.22 (1.01–1.47) P = 0.040 in the data set with urine cGMP (Day 21 (LCZ696 200 mg bid)). The “Urine cGMP” value in the data set with urine cGMP (setting [8]) is listed as 1096.09 nmol; in the data set on urine cGMP (setting [9]), 1180.57 nmol. Further, the “Urine ANP, ratio-to-baseline (95% CI)” value in the data set on urine ANP (Day 7 (LCZ696 100 mg bid)) is given as 1.69 (1.40–2.03) P < 0.001; in the data set with urine ANP (Day 21 (LCZ696 200 mg bid)) it was 1.82 (1.54–2.17) P < 0.001. Besides, the “Urine ANP” value in the data set on urine ANP (setting [8]) came to 353.42 ng; in the data set with urine ANP (setting [9]) it was 378.48 ng. In addition, in the data set on plasma aldosterone (Day 7 (LCZ696 100 mg bid)), the “Predose plasma aldosterone level compared with baseline” value is recorded as “trend toward a reduction”. Besides, in the data set with plasma aldosterone (Day 21), the “Decrease in plasma aldosterone levels” value was determined as 21%. Also, in the data set with plasma aldosterone (setting [10]), the “Plasma aldosterone, ratio-to-baseline [95% CI]” value is 0.79 [0.65–0.95]. Besides, the “Urinary NT-proBNP, ratio-to-baseline” value with urinary NT-proBNP (after LCZ696 100 mg bid for 7 days) came to 0.68; in the data set on urinary NT-proBNP (after LCZ696 200 mg bid for 14 days) it was 0.74. Further, the results for the “PRC, ratio-to-baseline (95% CI)” value in data set [3] (Day 7 (LCZ696 100 mg bid)) and in [3] (Day 21 (LCZ696 200 mg bid)) were 4.30 (2.78–6.64) P < 0.001 and 3.50 (2.13–5.76) P < 0.001, respectively. Moreover, the “PRC, predose” value in data set [3] (setting [8]) turned out to be 42.64 pg/mL; in data set [3] (setting [9]) it was 34.11 pg/mL. The “Change in mean urinary sodium, potassium, and creatinine excretion” value in [4] is “No statistically significant changes”. Further, the “Reduction of CV and all-cause mortality and HF hospitalizations versus enalapril” value in data set [5] is recorded as “superior”. The “Predose plasma ET-1 level compared with baseline” value in [6] (Day 7 (LCZ696 100 mg bid)) was “trend toward a reduction”. Besides, the “Plasma ET-1, ratio-to-baseline [95% CI]” value in data set [6] (setting [10]) is 0.80 [0.71–0.91]. Moreover, the “PRA, ratio-to-baseline (95% CI)” value is listed as 3.94 (2.27–6.87) P < 0.001 in data set [7] (Day 7 (LCZ696 100 mg bid)) and 2.27 (1.20–4.32) P = 0.014 in [7] (Day 21 (LCZ696 200 mg bid)). The “PRA, predose” value in data set [7] (Day 7 (LCZ696 100 mg bid), 29 patients) is on record as 2.70 ng/mL/h; in [7] (Day 21 (LCZ696 200 mg bid), 26 patients), 1.64 ng/mL/h.

The values above are taken from PMC5108443 (Cardiovascular Therapeutics, 2016).
